In ChEMBL document CHEMBL1153153, “Small molecule inhibitors of HIV RT Ribonuclease H” (Bioorg Med Chem Lett, 2010):

System: not listed separately
Assay: Cytotoxicity against human MT4 cells by MTS assay
Assay type: cell-based
Conditions: read-out: TC50 (the source's name)
How it was run: (§1)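 HIV-infected MT4 cells are used in a cytopathic effect reduction assay read by MTS. TC50 is the concentration causing 50% death of uninfected MT4 cells; TI is calculated as TC50/EC50.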

Compound | CC50
c1ccc(CSc2nnc(-c3ccco3)n2Cc2ccccc2)cc1 | 59.5 µM
c1ccc(Cn2c(SCc3ccncc3)nnc2-c2cccs2)cc1 | > 105 µM
COc1ccc(CSc2nnc(-c3cccs3)n2Cc2ccccc2)cc1 | 2.5 µM
c1ccc(CSc2nnc(-c3cccs3)n2Cc2ccccc2)cc1 | > 132 µM
Clc1ccc(CSc2nnc(-c3cccs3)n2Cc2ccccc2)cc1 | 27.6 µM
c1ccc(CSc2nnc(-c3ccccc3)n2Cc2ccccc2)cc1 | 3.1 µM
Cc1ccc(NC(=O)CSC(=S)N(Cc2ccccc2)Cc2ccccc2)c(C)c1 | 115 µM
O=C(CSC(=S)N(Cc1ccccc1)Cc1ccccc1)Nc1ccc(Cl)c(Cl)c1Cl | > 98.2 µM
N#Cc1cccc(NC(=O)CSC(=S)N(Cc2ccccc2)Cc2ccccc2)c1 | > 116 µM
COc1ccc(CSc2nnc(-c3ccccc3)n2Cc2ccccc2)cc1 | 7.9 µM
c1ccc(CSc2nnc(-c3ccccn3)n2Cc2ccccc2)cc1 | 32 µM

Target: not listed separately
Assay: Binding affinity to HIV reverse transcriptase RNase H activity assessed as dissociation constant
Design: species or system Human immunodeficiency virus
Conditions: not given
How it was run: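 HIV RT holoenzyme is titrated with increasing inhibitor while intrinsic protein fluorescence is monitored (ex 295 nm, em 340 nm). The progressive fluorescence quench is fitted to a quadratic equation to give Kd and binding stoichiometry.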

Compound | Kd
Clc1ccc(CSc2nnc(-c3cccs3)n2Cc2ccccc2)cc1 | 2 µM

System: not listed separately
Assay: Inhibition of Escherichia coli RNase H
Conditions: not given
How it was run: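 Same buffer and 100 nM RNA/DNA FRET substrate as the HIV RT RNase H assay, at 25 °C. Uses 150 pM E. coli RNase H (KM 150 nM). Substrate cleavage is followed kinetically by fluorescence at ex 585/em 615 nm, read every 30 s.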

Compound | IC50
c1ccc(CSc2nnc(-c3ccco3)n2Cc2ccccc2)cc1 | > 106 µM
c1ccc(Cn2c(SCc3ccncc3)nnc2-c2cccs2)cc1 | > 99.8 µM
COc1ccc(CSc2nnc(-c3cccs3)n2Cc2ccccc2)cc1 | > 103 µM
c1ccc(CSc2nnc(-c3cccs3)n2Cc2ccccc2)cc1 | 105 µM
Clc1ccc(CSc2nnc(-c3cccs3)n2Cc2ccccc2)cc1 | > 103 µM
c1ccc(CSc2nnc(-c3ccccc3)n2Cc2ccccc2)cc1 | > 106 µM
Cc1ccc(NC(=O)CSC(=S)N(Cc2ccccc2)Cc2ccccc2)c(C)c1 | > 80 µM
O=C(CSC(=S)N(Cc1ccccc1)Cc1ccccc1)Nc1ccc(Cl)c(Cl)c1Cl | > 80 µM
N#Cc1cccc(NC(=O)CSC(=S)N(Cc2ccccc2)Cc2ccccc2)c1 | > 80 µM
COc1ccc(CSc2nnc(-c3ccccc3)n2Cc2ccccc2)cc1 | > 104 µM
c1ccc(CSc2nnc(-c3ccccn3)n2Cc2ccccc2)cc1 | > 80 µM

Target: not listed separately
Assay: Inhibition of HIV reverse transcriptase
Design: species or system Human immunodeficiency virus
Conditions: not given
How it was run: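 Polymerase assay at 25 °C in 50 mM HEPES pH 8.5 with 6 mM MgCl2, 80 mM KCl, 3% glycerol, 1.5 mM DTT, 0.05% Triton X-100 and BSA. Uses poly rA-oligodT16 template, TTP plus α-33P-TTP tracer (10 nM) and 1.6 nM HIV RT.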

Compound | IC50
c1ccc(CSc2nnc(-c3ccco3)n2Cc2ccccc2)cc1 | 12.4 µM
c1ccc(Cn2c(SCc3ccncc3)nnc2-c2cccs2)cc1 | 11.6 µM
COc1ccc(CSc2nnc(-c3cccs3)n2Cc2ccccc2)cc1 | > 103 µM
c1ccc(CSc2nnc(-c3cccs3)n2Cc2ccccc2)cc1 | 27.3 µM
Clc1ccc(CSc2nnc(-c3cccs3)n2Cc2ccccc2)cc1 | 103 µM
c1ccc(CSc2nnc(-c3ccccc3)n2Cc2ccccc2)cc1 | 46.2 µM
Cc1ccc(NC(=O)CSC(=S)N(Cc2ccccc2)Cc2ccccc2)c(C)c1 | > 80 µM
O=C(CSC(=S)N(Cc1ccccc1)Cc1ccccc1)Nc1ccc(Cl)c(Cl)c1Cl | > 80 µM
N#Cc1cccc(NC(=O)CSC(=S)N(Cc2ccccc2)Cc2ccccc2)c1 | > 80 µM
COc1ccc(CSc2nnc(-c3ccccc3)n2Cc2ccccc2)cc1 | 4.5 µM
c1ccc(CSc2nnc(-c3ccccn3)n2Cc2ccccc2)cc1 | 30.4 µM

System: Human immunodeficiency virus
Assay: Antiviral activity against HIV infected in human MT4 cells assessed as inhibition virus-induced cytopathic effect by MTS assay
Assay type: functional, organism-based
Conditions: Human immunodeficiency virus 1, MT4
How it was run: as §1

Compound | EC50
c1ccc(CSc2nnc(-c3ccco3)n2Cc2ccccc2)cc1 | 18.5 µM
c1ccc(Cn2c(SCc3ccncc3)nnc2-c2cccs2)cc1 | 4 µM
COc1ccc(CSc2nnc(-c3cccs3)n2Cc2ccccc2)cc1 | 4.3 µM
c1ccc(CSc2nnc(-c3cccs3)n2Cc2ccccc2)cc1 | 4.4 µM
Clc1ccc(CSc2nnc(-c3cccs3)n2Cc2ccccc2)cc1 | 1.4 µM
c1ccc(CSc2nnc(-c3ccccc3)n2Cc2ccccc2)cc1 | 5.8 µM
Cc1ccc(NC(=O)CSC(=S)N(Cc2ccccc2)Cc2ccccc2)c(C)c1 | 3.7 µM
O=C(CSC(=S)N(Cc1ccccc1)Cc1ccccc1)Nc1ccc(Cl)c(Cl)c1Cl | 24.8 µM
N#Cc1cccc(NC(=O)CSC(=S)N(Cc2ccccc2)Cc2ccccc2)c1 | 6.5 µM
COc1ccc(CSc2nnc(-c3ccccc3)n2Cc2ccccc2)cc1 | 1.1 µM
c1ccc(CSc2nnc(-c3ccccn3)n2Cc2ccccc2)cc1 | 3.6 µM

System: not listed separately
Assay: Therapeutic index, ratio of IC50 for HIV to EC50 for human MT4 cells
Assay type: cell-based
Conditions: read-out: Ratio IC50/EC50
How it was run: as §1

Compound | selectivity ratio
c1ccc(CSc2nnc(-c3ccco3)n2Cc2ccccc2)cc1 | 3.2
c1ccc(Cn2c(SCc3ccncc3)nnc2-c2cccs2)cc1 | > 26
COc1ccc(CSc2nnc(-c3cccs3)n2Cc2ccccc2)cc1 | 0.6
c1ccc(CSc2nnc(-c3cccs3)n2Cc2ccccc2)cc1 | > 30
Clc1ccc(CSc2nnc(-c3cccs3)n2Cc2ccccc2)cc1 | 19.9
c1ccc(CSc2nnc(-c3ccccc3)n2Cc2ccccc2)cc1 | 0.6
Cc1ccc(NC(=O)CSC(=S)N(Cc2ccccc2)Cc2ccccc2)c(C)c1 | 31.3
O=C(CSC(=S)N(Cc1ccccc1)Cc1ccccc1)Nc1ccc(Cl)c(Cl)c1Cl | > 4
N#Cc1cccc(NC(=O)CSC(=S)N(Cc2ccccc2)Cc2ccccc2)c1 | > 18
COc1ccc(CSc2nnc(-c3ccccc3)n2Cc2ccccc2)cc1 | 7.3
c1ccc(CSc2nnc(-c3ccccn3)n2Cc2ccccc2)cc1 | 8.8

Target: not listed separately
Assay: Inhibition of HIV reverse transcriptase RNase H activity by FRET based assay
Design: species or system Human immunodeficiency virus
Conditions: not given
How it was run: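 Uses 100 nM RNA/DNA hybrid FRET substrate and 2 nM HIV RT (KM 33 nM); 2% DMSO from compound. Hydrolysis is followed over time by fluorescence (ex 585/em 615 nm), with readings every 30 s.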

Compound | IC50
c1ccc(CSc2nnc(-c3ccco3)n2Cc2ccccc2)cc1 | 1.2 µM
c1ccc(Cn2c(SCc3ccncc3)nnc2-c2cccs2)cc1 | 0.2 µM
COc1ccc(CSc2nnc(-c3cccs3)n2Cc2ccccc2)cc1 | 5.9 µM
c1ccc(CSc2nnc(-c3cccs3)n2Cc2ccccc2)cc1 | < 0.21 µM
Clc1ccc(CSc2nnc(-c3cccs3)n2Cc2ccccc2)cc1 | 1 µM
c1ccc(CSc2nnc(-c3ccccc3)n2Cc2ccccc2)cc1 | 1 µM
Cc1ccc(NC(=O)CSC(=S)N(Cc2ccccc2)Cc2ccccc2)c(C)c1 | 1.9 µM
O=C(CSC(=S)N(Cc1ccccc1)Cc1ccccc1)Nc1ccc(Cl)c(Cl)c1Cl | 3.3 µM
N#Cc1cccc(NC(=O)CSC(=S)N(Cc2ccccc2)Cc2ccccc2)c1 | 4.7 µM
COc1ccc(CSc2nnc(-c3ccccc3)n2Cc2ccccc2)cc1 | 1 µM
c1ccc(CSc2nnc(-c3ccccn3)n2Cc2ccccc2)cc1 | 1.7 µM

System: Vero
Assay: Cytotoxicity against african green monkey Vero cells by MTS assay
Assay type: cell-based
Conditions: Chlorocebus sabaeus

Compound | IC50
c1ccc(CSc2nnc(-c3ccco3)n2Cc2ccccc2)cc1 | 46 µM
c1ccc(Cn2c(SCc3ccncc3)nnc2-c2cccs2)cc1 | 110 µM
COc1ccc(CSc2nnc(-c3cccs3)n2Cc2ccccc2)cc1 | 24.6 µM
c1ccc(CSc2nnc(-c3cccs3)n2Cc2ccccc2)cc1 | 41 µM
Clc1ccc(CSc2nnc(-c3cccs3)n2Cc2ccccc2)cc1 | 16.9 µM
c1ccc(CSc2nnc(-c3ccccc3)n2Cc2ccccc2)cc1 | 28.9 µM
Cc1ccc(NC(=O)CSC(=S)N(Cc2ccccc2)Cc2ccccc2)c(C)c1 | > 115 µM
O=C(CSC(=S)N(Cc1ccccc1)Cc1ccccc1)Nc1ccc(Cl)c(Cl)c1Cl | > 100 µM
N#Cc1cccc(NC(=O)CSC(=S)N(Cc2ccccc2)Cc2ccccc2)c1 | > 100 µM
COc1ccc(CSc2nnc(-c3ccccc3)n2Cc2ccccc2)cc1 | 33.9 µM
c1ccc(CSc2nnc(-c3ccccn3)n2Cc2ccccc2)cc1 | 34 µM
